From ChEMBL document CHEMBL4387734, “Design and synthesis of a novel series of cyanoindole derivatives as potent γ-secretase modulators” (Bioorg Med Chem Lett, 2019)
Converted amounts (≈) assume the structure as drawn.

Assays:
[1] = molecular target: T1, Cytochrome P450 3A4 (Homo sapiens, UniProt P08684); test: Activation of CYP3A4 (unknown origin) using midazolam; assay type: ADME
[2] = molecular target: Voltage-gated inwardly rectifying potassium channel KCNH2 (Homo sapiens, UniProt Q12809); test: Inhibition of human ERG by receptor binding assay
Chain of Voltage-gated inwardly rectifying potassium channel KCNH2 (Q12809 whole entry): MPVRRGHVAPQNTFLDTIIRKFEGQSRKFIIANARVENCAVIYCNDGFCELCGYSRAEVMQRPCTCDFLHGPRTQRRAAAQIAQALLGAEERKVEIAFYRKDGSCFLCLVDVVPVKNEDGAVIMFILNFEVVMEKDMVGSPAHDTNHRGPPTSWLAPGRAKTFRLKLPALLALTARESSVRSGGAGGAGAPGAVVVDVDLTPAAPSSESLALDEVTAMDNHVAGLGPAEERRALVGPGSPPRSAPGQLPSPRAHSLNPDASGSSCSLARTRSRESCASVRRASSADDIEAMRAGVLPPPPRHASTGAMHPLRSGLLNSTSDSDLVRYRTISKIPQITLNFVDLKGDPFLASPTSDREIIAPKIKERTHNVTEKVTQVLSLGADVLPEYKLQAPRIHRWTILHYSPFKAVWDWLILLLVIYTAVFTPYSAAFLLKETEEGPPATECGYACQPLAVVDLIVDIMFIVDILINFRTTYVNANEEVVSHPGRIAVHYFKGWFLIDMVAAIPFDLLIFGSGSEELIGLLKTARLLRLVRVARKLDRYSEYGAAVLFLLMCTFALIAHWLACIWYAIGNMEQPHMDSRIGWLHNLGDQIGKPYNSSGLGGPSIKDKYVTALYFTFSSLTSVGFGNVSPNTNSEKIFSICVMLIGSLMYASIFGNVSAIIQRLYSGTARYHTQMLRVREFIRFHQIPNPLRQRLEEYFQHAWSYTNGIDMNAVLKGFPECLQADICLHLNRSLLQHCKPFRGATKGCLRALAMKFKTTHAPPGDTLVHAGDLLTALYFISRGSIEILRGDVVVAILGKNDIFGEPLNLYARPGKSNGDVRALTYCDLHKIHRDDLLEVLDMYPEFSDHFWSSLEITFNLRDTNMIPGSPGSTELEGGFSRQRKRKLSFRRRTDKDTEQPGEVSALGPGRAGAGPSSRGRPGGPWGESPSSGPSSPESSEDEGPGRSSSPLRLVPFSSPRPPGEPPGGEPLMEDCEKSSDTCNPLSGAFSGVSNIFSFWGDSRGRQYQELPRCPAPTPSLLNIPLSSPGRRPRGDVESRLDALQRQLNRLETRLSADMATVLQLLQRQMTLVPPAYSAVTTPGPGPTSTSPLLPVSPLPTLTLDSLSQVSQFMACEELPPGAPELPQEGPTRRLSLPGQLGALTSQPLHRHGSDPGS
How it was run: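 Receptor binding on human hERG channel; IC50 reported.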

[3] = Lipophilicity, log P of the compound; assay type: physicochemical; details: octanol/water
[4] = tested on: Mus musculus; test: In vivo inhibition of gamma secretase in mouse increase in Abeta38 levels in brain at 30 mg/kg, po measured after 4 hrs relative to control; set-up: scale not given: the % may be the effect or the level left
[5] = Metabolic stability in dog liver microsomes assessed as compound metabolism at 1 uM incubated for 15 mins; assay type: ADME, Canis lupus familiaris, Microsome; details: read-out: Drug metabolism
How it was run: (§1)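 Compound at 1 μM incubated 15 min with human, mouse or dog liver microsomes; percent metabolized reported.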

[6] = Ratio of drug concentration in brain to plasma of mouse at 30 mg/kg, po measured after 4 hrs by LC/MS/MS method; assay type: ADME, organism-based; details: read-out: BPR
How it was run: (§2)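 Mice dosed orally at 30 mg/kg; plasma and brain sampled 4 h post-dose; compound quantified by qualified research LC–MS/MS; brain/plasma ratio at 4 h.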

[7] = Kinetic solubility of the compound in pH 7.4 buffer; assay type: physicochemical; details: read-out: Kinetic_solubility
[8] = Drug concentration in mouse plasma at 30 mg/kg, po measured after 4 hrs by LC/MS/MS method; assay type: ADME, organism-based; how it was run: as §2
[9] = molecular target: Cytochrome P450 2C9 (Homo sapiens, UniProt P11712); test: Inhibition of CYP2C9 (unknown origin); assay type: ADME
Chain of Cytochrome P450 2C9 (P11712 whole entry): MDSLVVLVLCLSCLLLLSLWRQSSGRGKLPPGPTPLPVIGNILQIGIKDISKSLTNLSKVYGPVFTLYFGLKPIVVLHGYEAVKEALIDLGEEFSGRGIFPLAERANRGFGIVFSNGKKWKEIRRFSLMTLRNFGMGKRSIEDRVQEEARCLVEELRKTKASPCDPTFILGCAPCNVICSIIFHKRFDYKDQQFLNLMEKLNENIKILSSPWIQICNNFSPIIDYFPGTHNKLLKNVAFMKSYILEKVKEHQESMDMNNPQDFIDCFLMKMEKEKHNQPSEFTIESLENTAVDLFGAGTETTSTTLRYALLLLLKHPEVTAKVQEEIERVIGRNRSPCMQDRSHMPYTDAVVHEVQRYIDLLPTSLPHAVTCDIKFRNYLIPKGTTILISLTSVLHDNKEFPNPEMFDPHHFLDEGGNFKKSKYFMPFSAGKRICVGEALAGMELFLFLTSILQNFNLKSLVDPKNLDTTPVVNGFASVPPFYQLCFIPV

[10] = molecular target: Cytochrome P450 2D6 (Homo sapiens, UniProt P10635); test: Inhibition of CYP2D6 (unknown origin); assay type: ADME
Chain of Cytochrome P450 2D6 (P10635 whole entry): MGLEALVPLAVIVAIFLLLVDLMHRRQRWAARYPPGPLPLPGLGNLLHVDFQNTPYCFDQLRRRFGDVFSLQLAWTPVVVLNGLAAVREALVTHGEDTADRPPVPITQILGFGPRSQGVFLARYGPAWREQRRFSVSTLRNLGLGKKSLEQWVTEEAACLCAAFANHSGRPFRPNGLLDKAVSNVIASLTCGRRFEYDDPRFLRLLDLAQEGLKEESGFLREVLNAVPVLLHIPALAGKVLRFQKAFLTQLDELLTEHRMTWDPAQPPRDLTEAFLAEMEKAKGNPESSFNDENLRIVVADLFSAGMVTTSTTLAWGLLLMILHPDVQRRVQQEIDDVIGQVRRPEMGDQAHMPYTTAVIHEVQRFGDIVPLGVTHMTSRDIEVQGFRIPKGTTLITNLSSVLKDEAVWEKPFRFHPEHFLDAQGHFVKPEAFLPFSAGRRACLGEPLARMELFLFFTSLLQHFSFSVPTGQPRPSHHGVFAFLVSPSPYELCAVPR

[11] = Inhibition of gamma secretase in mouse Neuro2 cells expressing endogenous levels of amyloid precursor protein assessed as reduction in Abeta42 levels incubated for 18 hrs by sandwich ELISA; assay type: cell-based
How it was run: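 IC50 as concentration reducing Aβ42 by 50%; mean of at least 2 determinations; mouse assay.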

[12] = Drug concentration in mouse brain at 30 mg/kg, po measured after 4 hrs by LC/MS/MS method; assay type: ADME, organism-based; details: read-out: Drug uptake; how it was run: as §2
[13] = Free drug concentration in mouse brain; assay type: ADME, tissue-based; details: in vivo
How it was run: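 Free brain concentration calculated as fu,b × total brain level (μM), mouse 30 mg/kg p.o., 4 h.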

[14] = Fraction of unbound in rat brain
[15] = Metabolic stability in human liver microsomes assessed as compound metabolism at 1 uM incubated for 15 mins; assay type: ADME, Microsome; details: read-out: Drug metabolism; how it was run: as §1
[16] = molecular target: Cytochrome P450 2C19 (Homo sapiens, UniProt P33261); test: Inhibition of CYP2C19 (unknown origin); assay type: ADME
Chain of Cytochrome P450 2C19 (P33261 whole entry): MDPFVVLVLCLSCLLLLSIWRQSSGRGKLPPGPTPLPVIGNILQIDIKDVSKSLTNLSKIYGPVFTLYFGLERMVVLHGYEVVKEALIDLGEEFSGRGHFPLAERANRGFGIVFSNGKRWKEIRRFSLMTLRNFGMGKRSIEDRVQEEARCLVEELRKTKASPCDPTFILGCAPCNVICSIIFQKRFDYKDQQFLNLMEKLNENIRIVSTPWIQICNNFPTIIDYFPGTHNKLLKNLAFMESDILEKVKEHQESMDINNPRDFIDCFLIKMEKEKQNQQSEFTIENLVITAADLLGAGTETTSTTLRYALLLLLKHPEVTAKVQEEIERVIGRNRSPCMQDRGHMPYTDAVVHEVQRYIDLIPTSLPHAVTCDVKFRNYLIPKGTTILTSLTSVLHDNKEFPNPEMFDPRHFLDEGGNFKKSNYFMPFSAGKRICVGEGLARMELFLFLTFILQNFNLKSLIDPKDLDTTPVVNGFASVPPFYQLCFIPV

[17] = molecular target: hERG (KCNH2) (Homo sapiens, UniProt Q12809); test: Inhibition of human ERG assessed as inhibition of IKr current at 3 uM by patch express assay
Chain of hERG (KCNH2) (Q12809 whole entry): as the sequence (Q12809 whole entry) above
How it was run: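 Human ERG: percent inhibition of IKr current at 3 μM.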

[18] = tested on: Mus musculus; test: In vivo inhibition of gamma secretase in mouse assessed as assessed as reduction in Abeta42 levels in brain at 30 mg/kg, po measured after 4 hrs relative to control; assay type: functional
[19] = Metabolic stability in mouse liver microsomes assessed as compound metabolism at 1 uM incubated for 15 mins; assay type: ADME, Microsome; details: read-out: Drug metabolism; how it was run: as §1
[20] = molecular target: Gamma-secretase; test: Inhibition of gamma secretase in human SKNBE2 cells expressing human APP695 assessed as reduction in Abeta42 levels incubated for 18 hrs by sandwich ELISA
[21] = Toxicity in dog assessed as effect on behavior at 10 mg/kg, po; assay type: organism-based, Canis lupus familiaris; details: in vivo
How it was run: (§3)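 Single oral 10 mg/kg dose in dog; behaviour and appearance observed; plasma liver enzymes ALT and AST monitored.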

[22] = Toxicity in dog assessed as effect on appearance at 10 mg/kg, po; assay type: organism-based, Canis lupus familiaris; details: in vivo; how it was run: as §3
[23] = tested on: Canis familiaris; test: In vivo inhibition of gamma secretase in dog assessed as assessed as reduction in Abeta42 levels in cerebrospinal fluid at 10 mg/kg, po measured after 8 hrs relative to control; details: Canis lupus familiaris
[24] = Tmax in dog at 10 mg/kg, po; assay type: ADME, organism-based, Canis lupus familiaris; details: in vivo
How it was run: (§4)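 Dogs given single oral 10 mg/kg dose; plasma concentration followed to obtain Cmax and time of Cmax.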

[25] = Cmax in dog at 10 mg/kg, po after 1.6 hrs; assay type: ADME, organism-based, Canis lupus familiaris; set-up: dose 10 mg/kg, route oral; details: in vivo; how it was run: as §4
[26] = molecular target: T1, Cytochrome P450 3A4; test: Inhibition of CYP3A4 (unknown origin) using midazolam; assay type: ADME
[27] = molecular target: T2, Cytochrome P450 2C8 (Homo sapiens, UniProt P10632); test: Inhibition of CYP2C8 (unknown origin); assay type: ADME
T2 sequence (P10632 whole entry): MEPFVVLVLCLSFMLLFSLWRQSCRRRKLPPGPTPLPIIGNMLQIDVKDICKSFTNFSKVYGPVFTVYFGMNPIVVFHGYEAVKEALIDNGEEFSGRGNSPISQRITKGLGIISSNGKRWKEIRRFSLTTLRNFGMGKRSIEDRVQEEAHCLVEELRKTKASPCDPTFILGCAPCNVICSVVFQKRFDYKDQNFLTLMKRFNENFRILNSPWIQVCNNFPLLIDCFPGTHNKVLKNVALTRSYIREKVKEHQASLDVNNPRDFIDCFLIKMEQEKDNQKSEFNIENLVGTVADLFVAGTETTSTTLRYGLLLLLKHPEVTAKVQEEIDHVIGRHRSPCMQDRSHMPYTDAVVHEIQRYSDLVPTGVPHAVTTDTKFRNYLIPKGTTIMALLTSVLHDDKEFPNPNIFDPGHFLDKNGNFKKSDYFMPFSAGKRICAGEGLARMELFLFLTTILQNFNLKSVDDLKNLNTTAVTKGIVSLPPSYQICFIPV

[28] = molecular target: T3, Cytochrome P450 1A2 (Homo sapiens, UniProt P05177); test: Inhibition of CYP1A2 (unknown origin); assay type: ADME
T3 sequence (P05177 whole entry): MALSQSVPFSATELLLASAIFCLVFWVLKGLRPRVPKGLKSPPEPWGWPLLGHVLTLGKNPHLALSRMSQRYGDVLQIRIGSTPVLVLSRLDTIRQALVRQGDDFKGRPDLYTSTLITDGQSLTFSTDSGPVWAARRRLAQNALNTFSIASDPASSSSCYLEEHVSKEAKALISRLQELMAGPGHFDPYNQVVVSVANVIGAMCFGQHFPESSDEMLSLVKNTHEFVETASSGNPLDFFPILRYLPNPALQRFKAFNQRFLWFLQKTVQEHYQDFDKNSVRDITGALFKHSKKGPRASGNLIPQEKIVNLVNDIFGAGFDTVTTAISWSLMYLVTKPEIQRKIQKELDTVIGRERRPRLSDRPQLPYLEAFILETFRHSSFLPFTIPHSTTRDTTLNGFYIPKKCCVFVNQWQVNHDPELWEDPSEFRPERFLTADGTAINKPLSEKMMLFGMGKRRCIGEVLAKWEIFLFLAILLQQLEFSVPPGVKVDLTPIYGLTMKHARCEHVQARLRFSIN

[29] = Toxicity in dog assessed as effect on ALT level at 10 mg/kg, po; assay type: organism-based, Canis lupus familiaris; details: in vivo; how it was run: as §3
[30] = Toxicity in dog assessed as effect on AST level at 10 mg/kg, po; assay type: organism-based, Canis lupus familiaris; details: in vivo; how it was run: as §3
[31] = tested on: Canis familiaris; test: In vivo inhibition of gamma secretase in dog assessed as assessed as increase in Abeta38 levels in CSF at 10 mg/kg, po measured after 8 hrs relative to control; assay type: functional, Canis lupus familiaris; set-up: scale not given: the % may be the effect or the level left

T1 sequence (P08684 whole entry): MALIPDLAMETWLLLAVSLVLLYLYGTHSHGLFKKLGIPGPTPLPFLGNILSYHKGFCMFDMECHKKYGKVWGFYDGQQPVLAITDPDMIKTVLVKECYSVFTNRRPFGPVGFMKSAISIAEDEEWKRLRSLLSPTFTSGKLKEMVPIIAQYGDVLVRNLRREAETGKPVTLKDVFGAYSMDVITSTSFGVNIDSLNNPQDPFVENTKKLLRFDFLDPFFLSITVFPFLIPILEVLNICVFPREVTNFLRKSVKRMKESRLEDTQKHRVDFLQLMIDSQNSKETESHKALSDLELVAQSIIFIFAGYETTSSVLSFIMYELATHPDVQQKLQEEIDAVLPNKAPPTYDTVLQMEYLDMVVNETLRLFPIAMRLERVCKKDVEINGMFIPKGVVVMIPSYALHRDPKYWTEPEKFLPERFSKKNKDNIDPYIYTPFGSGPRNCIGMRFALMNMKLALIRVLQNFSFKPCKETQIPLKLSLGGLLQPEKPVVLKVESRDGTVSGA

SMILES | IC50 [2] | logP [3] | Activity [4] | metabolised at 0.25 h, 1 µM [5] | Kp at 4 h [6] | solubility kinetic [7] | concentration at 4 h [8] | IC50 [9] | IC50 [10] | IC50 [11] | concentration at 4 h [12] | Drug uptake(free) [13] | Fu [14] | metabolised at 0.25 h, 1 µM [15] | IC50 [16] | inhibition at 3 µM [17] | inhibition in vivo at 30 mg/kg [18] | metabolised at 0.25 h, 1 µM [19] | IC50 [20] | further results
COc1nc(-c2nc(Nc3cc(F)cc(C(F)(F)F)c3)n(C)n2)ccc1-n1cnc(C)c1 | > 10 µM | 4.24 | 53% | 10% | 0.8 | 39 µM (≈ 17.4 µg/mL) | 17.8 µM | 12.3 µM | 16 µM | 0.049 µM | 14 µM | 0.069 µM | 0.5% | 4% | 22.1 µM | 52% | 55% | 0% | 0.019 µM | Activity [1]: Active
COc1c(C#N)ccc2[nH]c(-c3cn4c(n3)[C@H](c3cccc(F)c3C)OCC4)cc12 | 5.29 µM | 4.19 | 40% | 29% | 1.46 | 6 µM (≈ 2.41 µg/mL) | 8.2 to 12.1 µM | 5.9 µM | 9.8 µM | 0.017 µM | 8.25 to 12 µM | 0.026 µM | 0.22% | 18% | 8.3 µM | 31% | 66% | 27% | 0.014 µM | Activity [21]: Non-Toxic; Activity [22]: Non-Toxic; inhibition in vivo at 10 mg/kg [23]: 37%; Tmax [24]: 1.6 h; Cmax [25]: 2.4 µM; IC50 [26]: > 10 µM; IC50 [27]: 1.3 µM; IC50 [28]: > 10 µM; Activity [29]: Non-Toxic; Activity [30]: Non-Toxic; Activity [31]: 40%
